This is an account of results in the array DNA melting data of Ke et al. (doi:10.1101/2024.01.08.574731).

Series [1] in a line: folding enthalpy; higher = less favourable; fluorescence melt of hairpins on a sequencing array, two-state fit. As to conditions: sodium 0.088 M. In short, it runs like this:
(§1)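 Folding enthalpy and melting temperature come from bootstrapped two-state fits to Cy3 fluorescence of library hairpins carrying annealed Cy3 and quencher oligos on a sequenced MiSeq flow cell. Imaging was done in 50 mM Na-HEPES pH 8.0, 25 mM NaCl, stepping by 2.5 °C up to 60 °C, and signals were normalised to pre-quench Cy3 and to control constructs. Results of four replicates were combined by inverse variance, and fitted temperatures were raised by 9.35 °C to match UV melts.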

Series [2] in a line: melting temperature; fluorescence melt of hairpins on a sequencing array, two-state fit, raised by 9.35 °C to match UV melts. As to conditions: sodium 0.088 M. In short, it runs like this:
as §1

Consider GCAGACGCGAAAGCGTGC (((..(((....)))))), for which the folding enthalpy in series [1] was -11.8 kcal/mol. In addition, the Tm in series [2] stood at 52 °C.
The like results for GCGTCCCCACGC ((((....)))) were, in that order, -21 kcal/mol and 51.1 °C.
For GCGGTAAGCCGC ((((....)))), the folding enthalpy in series [1] is -23.3 kcal/mol. For the same sequence, the Tm in series [2] came out at 57.7 °C.
For GATCAGTTAACTGATC ((((((....)))))), the folding enthalpy in series [1] was -40.5 kcal/mol. Further, the Tm in series [2] came to 54.4 °C.
The like results for GATCACATCGGTGATC ((((((....)))))) were, in that order, -39.6 kcal/mol and 57 °C.
The like results for GGATTGAAAAATCC (((((....))))) were, in that order, -21.7 kcal/mol and 44.5 °C.
Consider GCTGCCGGAAACGGTGGC ((..(((....)))..)), for which, in series [1], the folding enthalpy is -40 kcal/mol. The Tm in series [2] was 55.1 °C.
The like results for GAGTTCACGAAAGTGCTC (((..(((....)))))) were, in that order, -10.9 kcal/mol and 28.1 °C.
Consider GTTACCGGAAACAGTAAC (((((.(....).))))), for which the folding enthalpy in series [1] is -17.2 kcal/mol. Moreover, the Tm in series [2] was found to be 32.8 °C.
The like results for GCTGAGCGAAAGCACGGC ((.(.((....)).).)) were, in that order, -21.5 kcal/mol and 56.8 °C.
The like results for GATCACGCTTGTGATC ((((((....)))))) were, in that order, -38 kcal/mol and 57.7 °C.
GGGGGCGAAAGCCAGCCC ((((((....)))..))): the folding enthalpy in series [1] was -14.1 kcal/mol. Moreover, in series [2], the Tm was determined as 51.8 °C.
The like results for GTTACCGAAAGGTTCAAC ((((((....)))..))) were, in that order, -8.36 kcal/mol and 25 °C.
Regarding CGGACGGAAACGTTTCCG ((((((....)))..))), in series [1], the folding enthalpy was -12.5 kcal/mol. For the same sequence, in series [2], the Tm was found to be 46.4 °C.
Take GGCGAGCGAAAGCTGCC (((.(((....)))))): the folding enthalpy in series [1] is -27.6 kcal/mol. The Tm in series [2] stood at 66.9 °C.
On to GATCACCTGGGTGATC ((((((....)))))), for which the folding enthalpy in series [1] was -47.5 kcal/mol. In addition, the Tm in series [2] turned out to be 62.6 °C.
Take GATCCCATGTGGGATC ((((((....)))))): in series [1], the folding enthalpy was -38.2 kcal/mol. Further, the Tm in series [2] was 61.2 °C.
The like results for GCTTCTGGAAACAGAAAC (.(((((....))))).) were, in that order, -17.7 kcal/mol and 32.2 °C.
Consider GATGAGGGAAACCTCATC (((((((....))))))), for which the folding enthalpy in series [1] is -39.6 kcal/mol. The Tm in series [2] stood at 58.4 °C.
As to GCGAGGATTCGC ((((....)))), the folding enthalpy in series [1] was -22.7 kcal/mol. Also, the Tm in series [2] came to 54.7 °C.
The like results for GACAACGAAAGTTTGGTC ((((((....)))..))) were, in that order, -16.4 kcal/mol and 32.9 °C.
GGGAACGAAAGTTACCCC ((((((....)))..))): in series [1], the folding enthalpy was -20.2 kcal/mol. In addition, in series [2], the Tm is 53.4 °C.
The like results for GATCTTACCGAAGATC ((((((....)))))) were, in that order, -33 kcal/mol and 42.9 °C.
The like results for GAACCACCGAAAGGTTTC (((..(((....)))))) were, in that order, -9.16 kcal/mol and 22.3 °C.
The like results for CGCGGATAACTCCGCG ((((((....)))))) were, in that order, -38 kcal/mol and 62.2 °C.
As for GAAAGCGAAAGCTCTTC ((((((....))).))), the folding enthalpy in series [1] is -17.9 kcal/mol. In series [2], the Tm was 44.3 °C.
For the sequence GATCCGCCTACGGATC ((((((....)))))), in series [1], the folding enthalpy is -37.9 kcal/mol. In addition, the Tm in series [2] came out at 59.6 °C.
Take GATCACAGGAGTGATC ((((((....)))))): in series [1], the folding enthalpy was -38.2 kcal/mol. In series [2], the Tm worked out at 54.8 °C.
The like results for GATCAAACGATTGATC ((((((....)))))) were, in that order, -25.3 kcal/mol and 39.9 °C.
For GGTAACGAAAGTTGTACC ((((((....)))..))), the folding enthalpy in series [1] is -17.5 kcal/mol. Further, the Tm in series [2] was 34.8 °C.
Take GCCTAAGGAAACTTGGGC (((.(((....))).))): in series [1], the folding enthalpy is -37 kcal/mol. Moreover, the Tm in series [2] is 48.9 °C.
The like results for GATCGGCGCCCCGATC ((((((....)))))) were, in that order, -39.7 kcal/mol and 56.8 °C.
Consider GCGAGTACTCGC ((((....)))), for which the folding enthalpy in series [1] is -30.6 kcal/mol. Further, the Tm in series [2] amounted to 56.6 °C.
The like results for GATCCCGGAAACGGGGTC ((.((((....)))).)) were, in that order, -25.8 kcal/mol and 57.6 °C.
The like results for GCCCGTGGAAACACAGGC (((.(((....))).))) were, in that order, -29.8 kcal/mol and 50.4 °C.
The like results for GGCAGGGGAAACCCTGTC (.(((((....))))).) were, in that order, -29.9 kcal/mol and 55.9 °C.
For the sequence GCTAAGCGAAAGCTGTGC ((..(((....)))..)), the folding enthalpy in series [1] is -18.1 kcal/mol. In series [2], the Tm came to 48.6 °C.
Regarding GCTACGCGAAAGCGAGC (((.(((....)))))), the folding enthalpy in series [1] was -15.8 kcal/mol. Besides, in series [2], the Tm turned out to be 56.5 °C.
For the sequence GCTAAGCGAAAGCTAGC (((.(((....)))))), the folding enthalpy in series [1] is -31.8 kcal/mol. For the same sequence, the Tm in series [2] amounted to 56.1 °C.
The like results for GATCAGAGTACTGATC ((((((....)))))) were, in that order, -37.4 kcal/mol and 49 °C.
The like results for GTTGTACGAAAGTAAAAC (((.(((....))).))) were, in that order, -26.7 kcal/mol and 38.8 °C.
The like results for GTACGTCGAAAGACCTAC (((.(((....))).))) were, in that order, -13.6 kcal/mol and 34.3 °C.
On to GATCATTGCAATGATC ((((((....)))))), for which, in series [1], the folding enthalpy was -44.8 kcal/mol. The Tm in series [2] is 52.3 °C.
The like results for GGGCGTGGAAACACGTCC ((.((((....)))).)) were, in that order, -36.1 kcal/mol and 62.1 °C.
In the case of CGTGGACGGAAACGTACG (((..(((....)))))), in series [1], the folding enthalpy was -20.3 kcal/mol. Besides, the Tm in series [2] is 36.6 °C.
Consider GTTTATGCGAAAGCAAAC (((..(((....)))))), for which the folding enthalpy in series [1] is -8.45 kcal/mol. Moreover, the Tm in series [2] came out at 28.1 °C.
On to GCGGGTGGAAACGCTCGC (((.(.(....).).))), for which, in series [1], the folding enthalpy is -24.6 kcal/mol. Further, the Tm in series [2] was 52.1 °C.
On to GTATCTGGAAACAGGTAC (((.(((....))).))), for which, in series [1], the folding enthalpy is -36.2 kcal/mol. Further, the Tm in series [2] was determined as 42.7 °C.
Take GGGTATCGAAAGATTCCC (((.(((....))).))): in series [1], the folding enthalpy was -30.6 kcal/mol. The Tm in series [2] came to 48.8 °C.
The like results for GAGGACGAAAGTCTACTC ((((((....)))..))) were, in that order, -12 kcal/mol and 36.8 °C.
The like results for GTACCCGGAAACGGATAC (((.(((....))).))) were, in that order, -24.3 kcal/mol and 42.2 °C.
The like results for GGCGCCGAAAGGCTTGCC ((((((....)))..))) were, in that order, -19.9 kcal/mol and 53.4 °C.
With GTTAACGGAAACGTTAGC (.(((((....))))).), in series [1], the folding enthalpy was -21.3 kcal/mol. Besides, the Tm in series [2] was found to be 42.9 °C.
The like results for GCGTTGCGAAAGCAGAGC ((..(((....)))..)) were, in that order, -35.8 kcal/mol and 63.4 °C.
The like results for GTCTTCGAAAGAAGGGAC ((((((....)))..))) were, in that order, -14.1 kcal/mol and 32.9 °C.
As to GTTGGTCGAAAGACAAC (((.(((....)))))), in series [1], the folding enthalpy is -20.4 kcal/mol. Besides, the Tm in series [2] was determined as 45.7 °C.
